Measured values gathered from unrelated publications.
Compare with care: the assays were run in different laboratories.
Cnr2: Cannabinoid receptor 2 (Cnr2, Mus musculus, UniProt P47936)
mreB: mreB (Escherichia coli, UniProt P0A9X4)
pol: pol (Feline immunodeficiency virus, UniProt P16088)
G protein-coupled receptor 88: G protein-coupled receptor 88 (Homo sapiens, UniProt Q9GZN0)
CTSL: Procathepsin L (CTSL, Homo sapiens, UniProt P07711)

Cc1nonc1Cn1nnc2c(N3CC[C@H](O)C3)nc(C(C)(C)C)nc21  EC50 (Cnr2; cAMP, agonist): 0.2 nM
NC1CCCCc2c1[nH]c1ccc(Br)cc21 (stereo not drawn)  IC50 (mreB; ATPase activity, inhibitor, absorbance): 44000 nM
CCOC(=O)C(CC)(CCCSCCOCCOCCOCCNC(=O)OC(C)(C)C)NC(=O)c1ccc(C2CC2)c(Cc2ccc(F)cc2)n1 (stereo not drawn)  Ki (Cnr2; ligand displacement, radioligand; cell membranes): 117 nM
Cc1cc(/C=C/C#N)cc(C)c1Nc1ccnc(Nc2ccc(C#N)cc2)n1  IC50 (pol; enzyme activity, inhibitor): 50.9 nM
C[C@]12CC[C@@H]3c4ccc(O)cc4CC[C@H]3[C@@H]1CC[C@@H]2O  Kd (Protein disulfide-isomerase (P4HB, Homo sapiens, UniProt P07237); binding, radioligand): 1500 nM
CC(NCCCNC(=O)c1cc(Cl)c(Cl)s1)c1cc2cc(Br)ccc2[nH]1 (stereo not drawn)  IC50 (mreB; ATPase activity, inhibitor, absorbance): 6000 nM
O=P(O)(O)Oc1ccccc1OP(=O)(O)O  IC50 (Signal transducer and activator of transcription 5B, SH2 (STAT5B, Homo sapiens, UniProt P51692); ligand displacement, FP): 1950 nM
CC[C@H](C)COc1ccc([C@@H](CO)C(=O)N[C@H](C)c2ccccc2)cc1  EC50 (G protein-coupled receptor 88; cAMP, agonist, TR-FRET): 2000 nM
Cc1nc([C@@](C)(CC2CC2)NC(=O)c2cc(OCC(F)(F)F)c(C3CC3)cn2)no1  Ki (Cnr2; ligand displacement, radioligand; cell membranes): 6 nM
O=[As](O)(O)c1ccc(Cc2ccc([As](=O)(O)O)cc2)cc1  Ki (Autotaxin (ENPP2, Homo sapiens, UniProt Q13822); enzyme activity, inhibitor, absorbance): 47.5 nM
CCCc1ccc(-c2ccc([C@@H](CO)C(=O)N[C@H](C)c3ccccc3)cc2)cc1  EC50 (G protein-coupled receptor 88; cAMP, agonist, TR-FRET): 138 nM
CCOC(=O)C(CC)(CCCSCCOCCOCCOCCOCCNC(=O)OC(C)(C)C)NC(=O)c1ccc(C2CC2)c(Cc2ccc(F)cc2)n1 (stereo not drawn)  Ki (Cnr2; ligand displacement, radioligand; cell membranes): 93 nM
NC(=O)[C@@H]1CC(F)(F)CN1C(=O)c1ccc(N2CC(F)(F)C2)c(OCC2CC2)n1  EC50 (Cnr2; cAMP, agonist): 3 nM
Cc1ccnc2c1NC(=O)c1cccnc1N2C1CC1  IC50 (pol; enzyme activity, inhibitor): 1400 nM
CC(C)C[C@H](NC(=O)[C@H]1O[C@@H]1C(=O)O)C(=O)NCCCCN=C(N)N  IC50 (CTSL; enzyme activity, inhibitor): 0.238 nM
CCCCCCC(C)(C)c1ccc([C@@H]2C[C@H](O)CC[C@H]2CCCO)c(O)c1  EC50 (Cnr2; cAMP, agonist): 0.05 nM
CCOC(=O)c1c(NCc2ccc(SC)cc2)c2cccc(C)c2[nH]c1=O  IC50 (Anoctamin-2 (ANO2, Homo sapiens, UniProt Q9NQ90); ion flux, inhibitor): 990 nM
CC(C)C[C@H]1C(=O)N2CCC[C@H]2[C@]2(O)O[C@](NC(=O)[C@@H]3C=C4c5cccc6[nH]cc(c56)C[C@H]4N(C)C3)(C(C)C)C(=O)N12  IC50 (Solute carrier organic anion transporter family member 1B3 (SLCO1B3, Homo sapiens, UniProt Q9NPD5); transporter uptake, inhibitor, fluorescence; CHO; 30 min, pH 7.4): 2200 nM
CCOC(=O)C(CC)(CCCSCCOCCOCCNc1ccc([N+](=O)[O-])c2nonc12)NC(=O)c1ccc(C2CC2)c(Cc2ccc(F)cc2)n1 (racemic)  Ki (Cnr2; ligand displacement, radioligand; cell membranes): 73 nM
CC[C@H]1NC(=O)[C@@H]2CSC(=N2)[C@H](Cc2ccccc2)N(C)C(=O)[C@@H]2CCCN2C(=O)[C@H](C(C)C)N(C)C(=O)[C@H](Cc2ccccc2)OC(=O)[C@H](C)[C@@H](C)NC(=O)[C@@H]([C@@H](C)O)NC(=O)[C@@H](CC(C)C)N(C)C(=O)[C@@H]2CSC1=N2  IC50 (CTSL; enzyme activity, inhibitor): 20400 nM
CCCCNNC(=O)c1ccc(Br)cc1  IC50 (Histone deacetylase 4 (HDAC4, Homo sapiens, UniProt P56524); enzyme activity, inhibitor, fluorescence): > 100000 nM
NCCCNC1CCCCc2c1[nH]c1ccc(Br)cc21 (stereo not drawn)  IC50 (mreB; ATPase activity, inhibitor, absorbance): 25000 nM
CCOC(=O)[C@](CC)(CCC[S+]([O-])CCOCCOCCNC(=O)OC(C)(C)C)NC(=O)c1ccc(C2CC2)c(Cc2ccc(F)cc2)n1 (stereo partly drawn)  EC50 (Cnr2; cAMP, agonist): 65 nM
CC(C)c1cccc(NC(=O)C2CC(=O)Nc3ccccc32)c1 (stereo not drawn)  IC50 (CTSL; enzyme activity, inhibitor, FRET): 16800 nM
